Experimental data reported in ChEMBL document CHEMBL1143122, “Novel analogs of D-e-MAPP and B13. Part 1: synthesis and evaluation as potential anticancer agents” (Bioorg Med Chem, 2008).

Legend:
Assay type in all cases: functional
U-251 = experiment: Antiproliferative activity against human U251 cells after 48 hrs; conditions: U-251, 48 h
Procedure, shortened: (§1)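 NCI 60-cell-line screen. Lines grown in RPMI 1640 with 5% fetal bovine serum and 2 mM L-glutamine, plated at 5,000–40,000 cells/well according to doubling time, left 24 h at 37 °C in 5% CO2. Drug stocks in DMSO at 400-fold the top final concentration. Five 10-fold dilutions, 10−4 to 10−8 M, incubated 48 h. Growth read spectrophotometrically as net protein; GI50 taken as 50% reduction.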

LOX IMVI = experiment: Antiproliferative activity against human LOXIMVI cells after 48 hrs
Procedure, shortened: (§2)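 NCI 60-cell screen. Cells were grown in RPMI 1640 with 5% FBS and 2 mM L-glutamine, then plated at 5,000–40,000 cells/well according to doubling time and preincubated for 24 h at 37 °C in 5% CO2. Compounds were dissolved in DMSO at 400× the top final concentration and tested at five 10-fold dilutions from 10−4 to 10−8 M for 48 h. Growth was read spectrophotometrically; GI50 is 50% net protein reduction.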

Malme-3M = experiment: Antiproliferative activity against human MALME3M cells after 48 hrs; procedure, shortened: as §2
SK-MEL-2 = experiment: Antiproliferative activity against human SKMEL2 cells after 48 hrs; conditions: SK-MEL-2, 48 h; procedure, shortened: as §2
SK-MEL-28 = experiment: Antiproliferative activity against human SKMEL28 cells after 48 hrs; conditions: SK-MEL-28, 48 h; procedure, shortened: as §2
OVCAR-4 = experiment: Antiproliferative activity against human OVCAR4 cells after 48 hrs; conditions: OVCAR-4, 48 h; procedure, shortened: as §2
SK-OV-3 = experiment: Antiproliferative activity against human SKOV3 cells after 48 hrs; conditions: SK-OV-3, 48 h; procedure, shortened: as §2
786-0 = experiment: Antiproliferative activity against human 786-0 cells after 48 hrs; conditions: 786-0, 48 h; procedure, shortened: as §2
A498 = experiment: Antiproliferative activity against human A498 cells after 48 hrs; conditions: A498, 48 h; procedure, shortened: as §2
ACHN = experiment: Antiproliferative activity against human ACHN cells after 48 hrs; procedure, shortened: as §2
TK-10 = experiment: Antiproliferative activity against human TK10 cells after 48 hrs; conditions: TK-10, 48 h; procedure, shortened: as §1
UO-31 = experiment: Antiproliferative activity against human UO31 cells after 48 hrs; conditions: UO-31, 48 h; procedure, shortened: as §1
PC-3 = experiment: Antiproliferative activity against human PC3 cells after 48 hrs; conditions: PC-3, 48 h; procedure, shortened: as §2
DU-145 = experiment: Antiproliferative activity against human DU145 cells after 48 hrs; conditions: DU-145, 48 h; procedure, shortened: as §2
[1] = Antiproliferative activity against human NCI-ADR-RES cells after 48 hrs; procedure, shortened: as §2
MDA-MB-231 = experiment: Antiproliferative activity against human MDA-MB-231 cells after 48 hrs; conditions: MDA-MB-231, 48 h; procedure, shortened: as §2
MDA-MB-435 = experiment: Antiproliferative activity against human MDA-MB-435 cells after 48 hrs; conditions: Homo sapiens, MDA-MB-435, 48 h; procedure, shortened: as §2
BT-549 = experiment: Antiproliferative activity against human BT549 cells after 48 hrs; conditions: BT-549, 48 h; procedure, shortened: as §2
HOP-92 = experiment: Antiproliferative activity against human HOP92 cells after 48 hrs; conditions: HOP-92, 48 h; procedure, shortened: as §2
NCI-H23 = experiment: Antiproliferative activity against human NCI-H23 cells after 48 hrs; conditions: NCI-H23, 48 h; procedure, shortened: as §2
NCI-H460 = experiment: Antiproliferative activity against human NCI-H460 cells after 48 hrs; conditions: NCI-H460, 48 h; procedure, shortened: as §2
NCI-H522 = experiment: Antiproliferative activity against human NCI-H522 cells after 48 hrs; conditions: NCI-H522, 48 h; procedure, shortened: as §2
COLO 205 = experiment: Antiproliferative activity against human COLO205 cells after 48 hrs; conditions: COLO 205, 48 h; procedure, shortened: as §2
HCC 2998 = experiment: Antiproliferative activity against human HCC2998 cells after 48 hrs; conditions: HCC 2998, 48 h; procedure, shortened: as §2
HCT-116 = experiment: Antiproliferative activity against human HCT116 cells after 48 hrs; conditions: HCT-116, 48 h; procedure, shortened: as §2
SF-268 = experiment: Antiproliferative activity against human SF268 cells after 48 hrs; conditions: SF-268, 48 h; procedure, shortened: as §2
SF-295 = experiment: Antiproliferative activity against human SF295 cells after 48 hrs; conditions: SF-295, 48 h; procedure, shortened: as §2
SF-539 = experiment: Antiproliferative activity against human SF539 cells after 48 hrs; conditions: SF-539, 48 h; procedure, shortened: as §2
K562 = experiment: Antiproliferative activity against human K562 cells after 48 hrs; conditions: K562, 48 h; procedure, shortened: as §2
MOLT-4 = experiment: Antiproliferative activity against human MOLT4 cells after 48 hrs; conditions: MOLT-4, 48 h; procedure, shortened: as §2
RPMI-8226 = experiment: Antiproliferative activity against human RPMI8226 cells after 48 hrs; conditions: RPMI-8226, 48 h; procedure, shortened: as §2
A549 = experiment: Antiproliferative activity against human A549 cells after 48 hrs; conditions: A549, 48 h; procedure, shortened: as §2
[2] = read-out: Log LC50 (the source's name) (converted)

Q: Which GI50 (U-251) does the source give for `CCCCCCCCCCCCCCN[C@@H](CO)Cc1ccccc1` here?
A: 1.74 µM

Q: And the TGI (U-251; read-out: Log TGI (converted))?
A: 3.24 µM

Q: What about the GI50 (LOX IMVI) of the same compound?
A: 1.58 µM

Q: What about the LC50 (LOX IMVI) of the same compound?
A: 5.75 µM

Q: What about the TGI (LOX IMVI; read-out: Log TGI (converted)) of the same compound?
A: 3.02 µM

Q: And the GI50 (Malme-3M)?
A: 2 µM

Q: And the LC50 (Malme-3M)?
A: 6.31 µM

Q: And the TGI (Malme-3M; read-out: Log TGI (converted))?
A: 3.55 µM

Q: What about the GI50 (SK-MEL-2) of the same compound?
A: 2.69 µM

Q: What about the LC50 (SK-MEL-2) of the same compound?
A: > 100 µM

Q: And the TGI (SK-MEL-2; read-out: Log TGI (converted))?
A: 5.5 µM

Q: What about the GI50 (SK-MEL-28) of the same compound?
A: 1.91 µM

Q: What about the LC50 (SK-MEL-28) of the same compound?
A: 6.31 µM

Q: What about the TGI (SK-MEL-28; read-out: Log TGI (converted)) of the same compound?
A: 3.47 µM

Q: What about the GI50 (OVCAR-4) of the same compound?
A: 1.91 µM

Q: And the LC50 (OVCAR-4)?
A: 6.31 µM

Q: What about the TGI (OVCAR-4; read-out: Log TGI (converted)) of the same compound?
A: 3.47 µM

Q: And the GI50 (SK-OV-3)?
A: 2.19 µM

Q: And the CC50 (SK-OV-3; [2])?
A: 9.33 µM

Q: And the TGI (SK-OV-3; read-out: Log TGI (converted))?
A: 4.57 µM

Q: And the GI50 (786-0)?
A: 1.82 µM

Q: And the CC50 (786-0; [2])?
A: 5.89 µM

Q: And the TGI (786-0; read-out: Log TGI (converted))?
A: 3.24 µM

Q: And the GI50 (A498)?
A: 14.5 µM

Q: And the CC50 (A498; [2])?
A: 52.5 µM

Q: What about the TGI (A498; read-out: Log TGI (converted)) of the same compound?
A: 27.5 µM

Q: What about the GI50 (ACHN) of the same compound?
A: 1.7 µM

Q: What about the CC50 (ACHN; [2]) of the same compound?
A: 5.89 µM

Q: And the TGI (ACHN; read-out: Log TGI (converted))?
A: 3.16 µM

Q: What about the GI50 (TK-10) of the same compound?
A: 2.04 µM

Q: And the CC50 (TK-10; [2])?
A: 6.76 µM

Q: What about the TGI (TK-10; read-out: Log TGI (converted)) of the same compound?
A: 3.72 µM

Q: What about the GI50 (UO-31) of the same compound?
A: 4.37 µM

Q: What about the LC50 (UO-31) of the same compound?
A: > 100 µM

Q: And the TGI (UO-31; read-out: Log TGI (converted))?
A: 21.4 µM

Q: What about the GI50 (PC-3) of the same compound?
A: 1.62 µM

Q: And the LC50 (PC-3)?
A: 5.62 µM

Q: And the TGI (PC-3; read-out: Log TGI (converted))?
A: 2.82 µM

Q: And the GI50 (DU-145)?
A: 1.45 µM

Q: What about the CC50 (DU-145; [2]) of the same compound?
A: 6.03 µM

Q: And the TGI (DU-145; read-out: Log TGI (converted))?
A: 3.09 µM

Q: And the GI50 [1]?
A: 1.86 µM

Q: And the LC50 [1]?
A: 6.31 µM

Q: And the TGI ([1]; read-out: Log TGI (converted))?
A: 3.47 µM

Q: What about the GI50 (MDA-MB-231) of the same compound?
A: 2 µM

Q: And the LC50 (50% lethal concentration) (MDA-MB-231)?
A: 6.61 µM

Q: What about the TGI (MDA-MB-231; read-out: Log TGI (converted)) of the same compound?
A: 3.63 µM

Q: And the GI50 (MDA-MB-435)?
A: 1.74 µM

Q: What about the LC50 (MDA-MB-435) of the same compound?
A: 5.62 µM

Q: And the TGI (MDA-MB-435; read-out: Log TGI (converted))?
A: 3.16 µM

Q: What about the LC50 (BT-549) of the same compound?
A: 4.57 µM

Q: What about the TGI (BT-549; read-out: Log TGI (converted)) of the same compound?
A: 1.78 µM

Q: And the GI50 (HOP-92)?
A: 1.23 µM

Q: And the LC50 (HOP-92)?
A: 6.46 µM

Q: What about the TGI (HOP-92; read-out: Log TGI (converted)) of the same compound?
A: 2.82 µM

Q: And the GI50 (NCI-H23)?
A: 2.09 µM

Q: What about the CC50 (NCI-H23; [2]) of the same compound?
A: 9.77 µM

Q: What about the TGI (NCI-H23; read-out: Log TGI (converted)) of the same compound?
A: 4.47 µM

Q: And the GI50 (NCI-H460)?
A: 1.82 µM

Q: What about the CC50 (NCI-H460; [2]) of the same compound?
A: 6.17 µM

Q: What about the TGI (NCI-H460; read-out: Log TGI (converted)) of the same compound?
A: 3.39 µM

Q: What about the GI50 (NCI-H522) of the same compound?
A: 2.09 µM

Q: What about the TGI (NCI-H522; read-out: Log TGI (converted)) of the same compound?
A: 3.98 µM

Q: What about the GI50 (COLO 205) of the same compound?
A: 1.66 µM

Q: What about the CC50 (COLO 205; [2]) of the same compound?
A: 6.03 µM

Q: What about the TGI (COLO 205; read-out: Log TGI (converted)) of the same compound?
A: 3.16 µM

Q: What about the GI50 (HCC 2998) of the same compound?
A: 2.24 µM

Q: And the CC50 (HCC 2998; [2])?
A: 6.17 µM

Q: And the TGI (HCC 2998; read-out: Log TGI (converted))?
A: 3.72 µM

Q: And the GI50 (HCT-116)?
A: 2.04 µM

Q: What about the LC50 (HCT-116) of the same compound?
A: 6.76 µM

Q: What about the TGI (HCT-116; read-out: Log TGI (converted)) of the same compound?
A: 3.72 µM

Q: And the GI50 (SF-268)?
A: 1.78 µM

Q: And the LC50 (SF-268)?
A: 7.08 µM

Q: And the TGI (SF-268; read-out: Log TGI (converted))?
A: 3.55 µM

Q: What about the GI50 (SF-295) of the same compound?
A: 1.78 µM

Q: And the LC50 (SF-295)?
A: 6.17 µM

Q: And the TGI (SF-295; read-out: Log TGI (converted))?
A: 3.31 µM

Q: What about the GI50 (SF-539) of the same compound?
A: 1.7 µM

Q: What about the LC50 (SF-539) of the same compound?
A: 6.76 µM

Q: What about the TGI (SF-539; read-out: Log TGI (converted)) of the same compound?
A: 3.39 µM

Q: What about the GI50 (K562) of the same compound?
A: 1.82 µM

Q: What about the LC50 (K562) of the same compound?
A: 9.33 µM

Q: What about the TGI (K562; read-out: Log TGI (converted)) of the same compound?
A: 4.07 µM

Q: And the GI50 (MOLT-4)?
A: 2.04 µM

Q: And the LC50 (MOLT-4)?
A: 9.33 µM

Q: And the TGI (MOLT-4; read-out: Log TGI (converted))?
A: 4.37 µM

Q: What about the GI50 (RPMI-8226) of the same compound?
A: 1.55 µM

Q: And the CC50 (RPMI-8226; [2])?
A: 7.41 µM

Q: What about the TGI (RPMI-8226; read-out: Log TGI (converted)) of the same compound?
A: 3.39 µM

Q: And the GI50 (A549)?
A: 2.04 µM

Q: What about the CC50 (A549; [2]) of the same compound?
A: 26.3 µM

Q: And the TGI (A549; read-out: Log TGI (converted))?
A: 4.68 µM
